Test results as given in ChEMBL document CHEMBL4699408, “Synthesis and evaluation of anticancer activity of new 9-acridinyl amino acid derivatives” (RSC Med Chem, 2020).
Activity calls are given as the source filed them. The calls are words filed in the database; no cut-off is given here.

What was measured:
[1] = Cytotoxicity against unstimulated human blood Leucocytes assessed as cell viability at 6.25 to 100 uM incubated for 24 to 72 hrs by MTT assay; conditions: leucocyte
DNA = assay: Binding affinity to DNA isolated from human A549 cells assessed as intercalating activity at 100 uM after 1 hr by electrophoretic mobility shift assay
Summary of the method: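 Genomic DNA isolated from A549 cells (proteinase K/SDS lysis, salt precipitation, ethanol precipitation); 0.5 μg DNA incubated 1 h at room temperature with 100 μM compound in 5 mM Tris-HCl/50 mM NaCl buffer; run on 0.8% agarose gel 4 h at 30 V, GelRed stained; binding read as shift in DNA mobility.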

A549 [2] = assay: Induction of apoptosis in human A549 cells assessed as late apoptotic cells at IC50 concentration after 48 hrs by annexin V-FITC/propidium iodide staining based flow cytometry (reference value: 0.7 %); type: functional
A549 [3] = assay: Induction of apoptosis in human A549 cells assessed as early apoptotic cells at IC50 concentration after 48 hrs by annexin V-FITC/propidium iodide staining based flow cytometry (reference value: 0.9 %); type: functional
K562 = assay: Cytotoxicity against human K562 cells assessed as reduction in cell viability incubated for 72 hrs by MTT assay; type: functional, cell-based; conditions: K562, 72 h
A549 [4] = assay: Cytotoxicity against human A549 cells assessed as reduction in cell viability incubated for 72 hrs by MTT assay; type: functional, cell-based; conditions: A549, 72 h
[5] = biological target: DNA topoisomerase 2-alpha (Homo sapiens, UniProt P11388); assay: Inhibition of human topoisomerase 2alpha using supercoiled pNO1 plasmid DNA as substrate incubated for 30 mins by fluorescence based microplate reader analysis
Chain of DNA topoisomerase 2-alpha (P11388 whole entry): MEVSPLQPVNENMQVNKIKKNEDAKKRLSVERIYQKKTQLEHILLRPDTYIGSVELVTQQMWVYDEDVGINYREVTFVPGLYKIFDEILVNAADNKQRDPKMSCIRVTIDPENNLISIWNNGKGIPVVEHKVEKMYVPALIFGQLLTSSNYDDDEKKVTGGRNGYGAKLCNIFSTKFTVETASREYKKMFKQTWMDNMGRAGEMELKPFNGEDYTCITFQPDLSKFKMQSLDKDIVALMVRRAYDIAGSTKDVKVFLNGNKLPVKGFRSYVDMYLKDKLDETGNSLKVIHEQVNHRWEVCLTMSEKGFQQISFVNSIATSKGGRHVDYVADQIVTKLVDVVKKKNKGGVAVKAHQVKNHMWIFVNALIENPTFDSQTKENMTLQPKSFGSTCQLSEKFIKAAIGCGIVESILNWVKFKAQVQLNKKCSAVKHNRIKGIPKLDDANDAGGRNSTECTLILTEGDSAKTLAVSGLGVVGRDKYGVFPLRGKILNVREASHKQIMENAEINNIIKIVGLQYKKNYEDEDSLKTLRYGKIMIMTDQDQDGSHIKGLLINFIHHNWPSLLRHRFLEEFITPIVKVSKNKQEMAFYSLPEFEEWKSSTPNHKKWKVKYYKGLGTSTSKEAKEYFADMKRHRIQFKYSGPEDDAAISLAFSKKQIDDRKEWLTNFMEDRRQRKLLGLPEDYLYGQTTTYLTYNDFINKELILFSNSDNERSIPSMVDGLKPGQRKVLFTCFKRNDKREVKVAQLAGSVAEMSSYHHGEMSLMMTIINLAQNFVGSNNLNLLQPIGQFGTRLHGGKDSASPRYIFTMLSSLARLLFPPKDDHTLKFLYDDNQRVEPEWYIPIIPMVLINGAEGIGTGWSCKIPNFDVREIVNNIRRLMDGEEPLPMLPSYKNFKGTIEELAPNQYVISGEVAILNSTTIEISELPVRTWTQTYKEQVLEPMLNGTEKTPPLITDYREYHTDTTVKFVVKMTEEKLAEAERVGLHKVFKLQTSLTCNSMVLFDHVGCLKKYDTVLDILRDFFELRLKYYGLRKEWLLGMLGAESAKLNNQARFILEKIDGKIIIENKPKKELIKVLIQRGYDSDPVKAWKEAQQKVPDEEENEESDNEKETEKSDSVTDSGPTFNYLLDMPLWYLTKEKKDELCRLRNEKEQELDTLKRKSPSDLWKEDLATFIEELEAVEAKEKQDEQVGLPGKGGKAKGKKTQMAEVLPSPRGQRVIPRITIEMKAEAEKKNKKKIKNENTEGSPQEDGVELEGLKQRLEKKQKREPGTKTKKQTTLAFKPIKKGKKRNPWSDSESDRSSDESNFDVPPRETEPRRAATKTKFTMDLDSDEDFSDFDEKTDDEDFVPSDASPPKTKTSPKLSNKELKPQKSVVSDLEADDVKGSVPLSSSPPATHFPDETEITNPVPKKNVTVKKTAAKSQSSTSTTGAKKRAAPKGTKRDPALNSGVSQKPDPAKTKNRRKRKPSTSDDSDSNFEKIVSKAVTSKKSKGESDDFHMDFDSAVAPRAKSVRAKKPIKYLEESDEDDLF

MRC5 = assay: Cytotoxicity against human MRC5 cells assessed as reduction in cell viability incubated for 72 hrs by MTT assay; type: cell-based; conditions: MRC5, 72 h
A549 [6] = assay: Cell cycle arrest in human A549 cells assessed as accumulation in SubG1 phase by measuring late apoptotic cells with fragmented DNA content at IC50 concentration incubated for 48 hrs by RNaseA/propidium iodide staining based flow cytometry; type: functional
A549 [7] = assay: Cell cycle arrest in human A549 cells assessed as accumulation in S phase at IC50 concentration incubated for 24 hrs by RNaseA/propidium iodide staining based flow cytometry; type: functional
A549 [8] = assay: Induction of cell cycle arrest in human A549 cells assessed as effect on cell cycle distribution at IC50 concentration incubated for 24 to 48 hrs by RNaseA/propidium iodide staining based flow cytometry; type: functional; conditions: time hrs 24-48
A549 [9] = assay: Inhibition of colony formation in human A549 cells at IC50 concentration incubated for 48 hrs followed by cell washing and measured after 10 days by crystal violet staining based assay relative to control; type: functional
A549 [10] = assay: Cell cycle arrest in human A549 cells assessed as accumulation in G2/M phase at IC50 concentration incubated for 48 hrs by RNaseA/propidium iodide staining based flow cytometry (reference value: 11 %); type: functional
A549 [11] = assay: Cell cycle arrest in human A549 cells assessed as accumulation in G2/M phase at IC50 concentration incubated for 24 hrs by RNaseA/propidium iodide staining based flow cytometry (reference value: 9 %); type: functional

Structure (SMILES) | Activity [1] | Activity (DNA) | Activity (A549 [2]) | Activity (A549 [3]) | IC50 (K562) | IC50 (A549 [4]) | IC50 [5] | IC50 (MRC5) | Activity (A549 [6]) | Activity (A549 [7]) | Activity (A549 [8]) | inhibition (INH) (A549 [9]) | Activity (A549 [10]) | Activity (A549 [11])
COc1cc(NS(C)(=O)=O)ccc1Nc1c2ccccc2nc2ccccc12 [AMSACRINE] | Toxic | Active | 2.8% | 16.1% | 13.8 µM | 22.2 µM | 16 µM | 15.4 µM | Active | Active | – | – | – | –
CCOC(=O)CCNc1c2ccccc2nc2ccccc12 | Non-Toxic | inactive | 1.2% | 3.7% | 19.2 µM | 6.15 µM | 13 µM | 12.1 µM | – | – | inactive | >95% | – | –
COC(=O)[C@H](Cc1ccccc1)Nc1c2ccccc2nc2ccccc12 | – | – | – | – | 40.6 µM | 25.7 µM | – | 47.6 µM | – | – | – | – | – | –
COC(=O)[C@H](Cc1cn(C)c2ccccc12)Nc1c2ccccc2nc2ccccc12 | – | – | – | – | 46.6 µM | 29.5 µM | – | 56.1 µM | – | – | – | – | – | –
COC(=O)[C@H](Cc1c[nH]cn1)Nc1c2ccccc2nc2ccccc12 | – | – | – | – | 46.1 µM | 34.3 µM | – | 65.1 µM | – | – | – | – | – | –
CCOC(=O)CCCNc1c2ccccc2nc2ccccc12 | Non-Toxic | inactive | 5.4% | 11.7% | 11.2 µM | 9.5 µM | 14 µM | 15.8 µM | – | – | inactive | >95% | – | –
Cn1cc(C[C@H](Nc2c3ccccc3nc3ccccc23)C(=O)O)c2ccccc21 | – | – | – | – | 42.4 µM | 34.1 µM | – | 47 µM | – | – | – | – | – | –
COC(=O)CCCCCCCNc1c2ccccc2nc2ccccc12 | – | – | – | – | 62.9 µM | 62.6 µM | – | 49.8 µM | – | – | – | – | – | –
CCCOC(=O)CCCNc1c2ccccc2nc2ccccc12 | Non-Toxic | Active | 3.8% | 12.5% | 21.8 µM | 19.3 µM | 16 µM | 16.9 µM | – | – | – | >95% | 29% | 18%
CCCOC(=O)CCCCCNc1c2ccccc2nc2ccccc12 | – | – | – | – | 75 µM | 72.4 µM | – | 58.8 µM | – | – | – | – | – | –
CCCOC(=O)CCNc1c2ccccc2nc2ccccc12 | Non-Toxic | inactive | 2.9% | 4.6% | 16.4 µM | 6.3 µM | 14 µM | 11.6 µM | – | – | – | >95% | 19% | 12%
CCOC(=O)CCCCCNc1c2ccccc2nc2ccccc12 | – | – | – | – | 34.5 µM | 36.3 µM | – | 25.1 µM | – | – | – | – | – | –
